Assay results from publication PMC10905692 (ACS Omega, 2024).
Entries after “also recorded” stand apart in the source; their conditions may differ.

Legend:
PTP1B [1] = target: T1, PTP1B (Homo sapiens, UniProt P18031); test: PTP1B inhibitory assay; assay type: biochemical
T1 sequence (P18031 1-435): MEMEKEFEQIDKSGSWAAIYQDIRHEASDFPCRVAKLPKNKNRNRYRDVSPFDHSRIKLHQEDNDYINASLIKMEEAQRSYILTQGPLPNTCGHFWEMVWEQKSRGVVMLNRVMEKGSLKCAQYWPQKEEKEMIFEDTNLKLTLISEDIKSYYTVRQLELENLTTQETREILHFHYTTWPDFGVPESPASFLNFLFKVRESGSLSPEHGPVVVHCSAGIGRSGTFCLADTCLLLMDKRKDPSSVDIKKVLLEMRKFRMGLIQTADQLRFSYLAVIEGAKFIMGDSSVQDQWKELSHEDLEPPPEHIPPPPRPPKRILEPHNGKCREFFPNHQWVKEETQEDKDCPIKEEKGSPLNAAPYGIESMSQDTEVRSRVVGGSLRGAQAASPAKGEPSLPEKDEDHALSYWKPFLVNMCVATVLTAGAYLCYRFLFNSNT

PTP1B [2] = target: T1, PTP1B; test: Fluorescence quenching measurement of binding affinity; conditions: for n (number of binding sites) / KSV (Stern–Volmer constant): fluorescence quenching; for KSV (Stern–Volmer constant): 0–25 μM inhibitor
Summary of the method: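 Intrinsic fluorescence quenching of human recombinant PTP1B, at the enzyme level of the activity assays, in assay buffer. Test compound was added at 0, 1.6, 3.2, 6.2, 12.5 and 25 μM. Emission spectra were recorded over 300–400 nm with 250 nm excitation and 2 nm slits. KSV was obtained by Stern–Volmer analysis; binding constant KA and number of sites n from eqs 9–10.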

PTP1B [3] = target: T1, PTP1B; test: Enzyme kinetic assay; assay type: biochemical; conditions: for kinetic mode: Lineweaver–Burk plots; for KIS: inhibition constant for enzyme–substrate complex
Summary of the method: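 Human recombinant PTP1B in Tris-HCl pH 7.5 buffer (25 mM Tris, 1 mM EDTA, 2 mM 2-mercaptoethanol, 1 mM dithiothreitol); test compounds dissolved in DMSO. Steady-state rates were taken across varied inhibitor and substrate concentrations and analysed by Lineweaver–Burk and Dixon plots. KI and KIS came from secondary plots of slopes or 1/Vmax intercepts vs inhibitor concentration (eqs 2–4). Reversibility was judged from activity vs enzyme concentration at several inhibitor levels.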

PTP1B [4] = target: T1, PTP1B; test: Time-dependent assays and progress curves; assay type: biochemical
Summary of the method: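 PTP1B was preincubated with test compound for 0, 5, 10, 15, 30, 45, 60 or 75 min (0.2 μM), then residual activity was read. Progress curves were recorded at actual substrate concentration across several inhibitor concentrations by absorbance at 405 nm, […] the ~10 min lag. vi, vs, kobs and Ki app were fitted with eqs 5–8. kobs was plotted against inhibitor concentration to give k3 and k4.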

[5] = Ki (inhibition constant), estimated using Dixon plots
[6] = KI, inhibition constant for free enzyme, secondary plots

SMILES | IC50 (PTP1B [1]) [µM] | Kd (PTP1B [2]) [µM] | n (number of binding sites) (PTP1B [2]) | KSV (Stern–Volmer constant) (PTP1B [2]) | Ki (PTP1B [3]; [5]) [µM] | kinetic mode (PTP1B [3]) | Ki (PTP1B [3]; [6]) [µM] | KIS (PTP1B [3]; secondary plots) [µM] | fold better inhibition than mother skeleton (PTP1B [1]; glycosides 11 vs 6 and 13 vs 8) [fold] | fold effective vs mother compound (PTP1B [1]; pyran compound 5 vs 6) [fold] | fold more effective (inhibition activity) (PTP1B [1]; trans 1 vs cis 2) [fold] | Ki (PTP1B [4]) [µM] | k3 (PTP1B [4]; slow-binding, progress curves) [μM^–1 min^–1] | k4 (PTP1B [4]; slow-binding, progress curves) [min^–1] | reversibility of the inhibitor to the enzyme (PTP1B [3]; initial velocity plots at different inhibitor concentrations) | time-dependent inhibition type (PTP1B [4]; preincubation 0–75 min, kobs vs inhibitor concentration linear)
CC1(C)C=Cc2c(cc(O)c3c2O[C@H](c2ccccc2)[C@H](O)C3=O)O1 [Compound 2, (2R,3S)-3,5-dihydroxy-8,8-dimethyl-2-phenyl-2,3-dihydro-4H,8H-pyrano[2,3-f]chromen-4-one] | 2.24 ± 0.5 | 370 | 1.16 | 0.0304 × 10^5 L·mol^–1 | 1.04 | competitive inhibitors | – | – | – | – | – | – | – | – | – | –
O=c1cc(-c2ccc(O)cc2O)oc2cc(O)cc(O)c12 [Compound 10, norartocarpetin] | 3.39 ± 0.2 | 833 | 1.06 | 0.0124 × 10^5 L·mol^–1 | 2.71 | mixed-type inhibitions; also recorded: mixed type I | 2.68 | 5.23 | – | – | – | – | – | – | – | –
O=C1c2c(O)cc(O)cc2O[C@H](c2ccc(O)cc2)[C@H]1O [Compound 6, dihydrokaempferol] | 35.4 ± 0.7 | 10000 | 0.79 | 0.0002 × 10^5 L·mol^–1 | 34.7 | noncompetitive | – | – | – | – | – | – | – | – | – | –
O=c1cc(-c2ccc(O)cc2)oc2cc(O)cc(O)c12 [Compound 8, apigenin] | 5.99 ± 0.5 | 769 | 1.02 | 0.0056 × 10^5 L·mol^–1 | 2.9 | competitive | – | – | – | – | – | – | – | – | – | –
CC1(C)C=Cc2c(cc(O)c3c2O[C@H](c2ccc(O)cc2)[C@@H](O)C3=O)O1 [Compound 5, yukovanol] | 3.07 ± 0.2 | 1110 | 1.20 | 0.0132 × 10^5 L·mol^–1 | 3.46 | noncompetitive inhibitor | – | – | – | 9 | – | – | – | – | – | –
CC1(C)C=Cc2c(cc(O)c3c2O[C@H](c2ccccc2)[C@@H](O)C3=O)O1 [Compound 1, (2R,3R)-3,5-dihydroxy-8,8-dimethyl-2-phenyl-2,3-dihydro-4H,8H-pyrano[2,3-f]chromen-4-one] | – | 27.8 | 1.09 | 0.4375 × 10^5 L·mol^–1 | 0.07 | competitive mode; also recorded: competitive inhibitors | – | – | – | – | 13 | 0.0641 | 0.2262 | 0.0145 | typical reversibility | simple slow-binding inhibitor; also recorded: slow binding mode; also recorded: slow binding characteristics

The next lines start with results.

IC50 (PTP1B [1]) [µM] | Kd (PTP1B [2]) [µM] | n (number of binding sites) (PTP1B [2]) | KSV (Stern–Volmer constant) (PTP1B [2]) | Ki (PTP1B [3]; [5]) [µM] | kinetic mode (PTP1B [3]) | Ki (PTP1B [3]; [6]) [µM] | KIS (PTP1B [3]; secondary plots) [µM] | fold better inhibition than mother skeleton (PTP1B [1]; glycosides 11 vs 6 and 13 vs 8) [fold] | fold effective vs mother compound (PTP1B [1]; pyran compound 5 vs 6) [fold] | fold more effective (inhibition activity) (PTP1B [1]; trans 1 vs cis 2) [fold] | Ki (PTP1B [4]) [µM] | k3 (PTP1B [4]; slow-binding, progress curves) [μM^–1 min^–1] | k4 (PTP1B [4]; slow-binding, progress curves) [min^–1] | reversibility of the inhibitor to the enzyme (PTP1B [3]; initial velocity plots at different inhibitor concentrations) | SMILES | time-dependent inhibition type (PTP1B [4]; preincubation 0–75 min, kobs vs inhibitor concentration linear)
1.19 ± 0.3 | 72.5 | 0.93 | 0.0569 × 10^5 L·mol^–1 | 0.45 | competitive | – | – | – | – | – | – | – | – | – | CC1(C)C=Cc2c(cc(O)c3c(=O)cc(-c4ccc(O)cc4)oc23)O1 [Compound 7, atalantoflavone] | –
0.22 ± 0.3 | 22.1 | 0.97 | 0.3803 × 10^5 L·mol^–1 | 0.18 | mixed type I | 0.18 | 0.80 | 27 | – | – | – | – | – | – | O=c1cc(-c2ccc(O)cc2)oc2cc(O[C@@H]3O[C@H](CO)[C@@H](O)[C@H](O)[C@H]3O)cc(O)c12 [Compound 13, apigenin-7-O-β-D-glucopyranoside] | –
